ChEMBL document CHEMBL1914346, “Discovery and synthesis of novel substituted benzocoumarins as orally active lipid modulating agents” (Bioorg Med Chem Lett, 2011)

Legend:
Syrian golden hamster [1] = assay: Antidyslipidemic activity in high fat diet-fed dyslipidemic syrian golden hamster model assessed as decrease in serum LDL level at 10 mg/kg, po administered once daily for 7 days relative to vehicle treated control; type: functional, Mesocricetus auratus; design: scale not given: the % may be the effect or the level left
Method in brief: (§1)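 Male Golden Syrian hamsters, 12 weeks old, 110 ± 10 g, eight per group, fed high-fat diet plus fructose daily on days 1–10. Oral dosing once daily on days 4–10 in 0.1% gum acacia; HFD-fed vehicle animals served as controls. After the last dose, retro-orbital blood was taken into EDTA and plasma lipids were measured enzymatically on an autoanalyzer. Results are % change versus HFD controls; t-test/ANOVA, p<0.05.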

Syrian golden hamster [2] = assay: Antidyslipidemic activity in high fat diet-fed dyslipidemic syrian golden hamster model assessed as decrease in serum total cholesterol level at 10 mg/kg, po administered once daily for 7 days relative to vehicle treated control; type: functional, Mesocricetus auratus; design: scale not given: the % may be the effect or the level left; method in brief: as §1
Syrian golden hamster [3] = assay: Antidyslipidemic activity in high fat diet-fed dyslipidemic syrian golden hamster model assessed as increase in serum ratio of serum HDL/total cholesterol level at 10 mg/kg, po administered once daily for 7 days relative to vehicle treated control; type: functional, Mesocricetus auratus; method in brief: as §1
Syrian golden hamster [4] = assay: Antidyslipidemic activity in high fat diet-fed dyslipidemic syrian golden hamster model assessed as increase in serum HDL level at 10 mg/kg, po administered once daily for 7 days relative to vehicle treated control; type: functional, Mesocricetus auratus; method in brief: as §1
Syrian golden hamster [5] = assay: Antidyslipidemic activity in high fat diet-fed dyslipidemic syrian golden hamster model assessed as decrease in serum triglyceride level at 10 mg/kg, po administered once daily for 7 days relative to vehicle treated control; type: functional, Mesocricetus auratus; design: scale not given: the % may be the effect or the level left; method in brief: as §1
[6] = Antioxidant activity assessed as trolox equivalent by TEAC assay; type: functional
Syrian golden hamster [7] = assay: Toxicity in syrian golden hamster; type: organism-based, Mesocricetus auratus; details: in vivo
Method in brief: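 HFD-fed male Golden Syrian hamsters, eight per group, dosed orally at 10 mg/kg once daily for 7 days in 0.1% gum acacia. Body weight was recorded daily and food intake was monitored, then compared with HFD vehicle controls.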

Syrian golden hamster [8] = assay: Antidyslipidemic activity in high fat diet-fed dyslipidemic syrian golden hamster model assessed as increase in serum LDL level at 10 mg/kg, po administered once daily for 7 days relative to vehicle treated control; type: functional, Mesocricetus auratus; method in brief: as §1
Syrian golden hamster [9] = assay: Antidyslipidemic activity in high fat diet-fed dyslipidemic syrian golden hamster model assessed as increase in serum ratio of HDL/total cholesterol level at 25 mg/kg, po administered once daily for 7 days relative to vehicle treated control; type: functional, Mesocricetus auratus; method in brief: as §1
Syrian golden hamster [10] = assay: Antidyslipidemic activity in high fat diet-fed dyslipidemic syrian golden hamster model assessed as decrease in serum total cholesterol level at 25 mg/kg, po administered once daily for 7 days relative to vehicle treated control; type: functional, Mesocricetus auratus; design: scale not given: the % may be the effect or the level left; method in brief: as §1
Syrian golden hamster [11] = assay: Antidyslipidemic activity in high fat diet-fed dyslipidemic syrian golden hamster model assessed as decrease in serum triglyceride level at 25 mg/kg, po administered once daily for 7 days relative to vehicle treated control; type: functional, Mesocricetus auratus; design: scale not given: the % may be the effect or the level left; method in brief: as §1
[12] = biological target: T1, 3-hydroxy-3-methylglutaryl-coenzyme A reductase (Homo sapiens) (UniProt P04035); assay: Inhibition of HMG-CoA reductase using HMG-CoA as substrate at 100 uM
T1 sequence (whole entry): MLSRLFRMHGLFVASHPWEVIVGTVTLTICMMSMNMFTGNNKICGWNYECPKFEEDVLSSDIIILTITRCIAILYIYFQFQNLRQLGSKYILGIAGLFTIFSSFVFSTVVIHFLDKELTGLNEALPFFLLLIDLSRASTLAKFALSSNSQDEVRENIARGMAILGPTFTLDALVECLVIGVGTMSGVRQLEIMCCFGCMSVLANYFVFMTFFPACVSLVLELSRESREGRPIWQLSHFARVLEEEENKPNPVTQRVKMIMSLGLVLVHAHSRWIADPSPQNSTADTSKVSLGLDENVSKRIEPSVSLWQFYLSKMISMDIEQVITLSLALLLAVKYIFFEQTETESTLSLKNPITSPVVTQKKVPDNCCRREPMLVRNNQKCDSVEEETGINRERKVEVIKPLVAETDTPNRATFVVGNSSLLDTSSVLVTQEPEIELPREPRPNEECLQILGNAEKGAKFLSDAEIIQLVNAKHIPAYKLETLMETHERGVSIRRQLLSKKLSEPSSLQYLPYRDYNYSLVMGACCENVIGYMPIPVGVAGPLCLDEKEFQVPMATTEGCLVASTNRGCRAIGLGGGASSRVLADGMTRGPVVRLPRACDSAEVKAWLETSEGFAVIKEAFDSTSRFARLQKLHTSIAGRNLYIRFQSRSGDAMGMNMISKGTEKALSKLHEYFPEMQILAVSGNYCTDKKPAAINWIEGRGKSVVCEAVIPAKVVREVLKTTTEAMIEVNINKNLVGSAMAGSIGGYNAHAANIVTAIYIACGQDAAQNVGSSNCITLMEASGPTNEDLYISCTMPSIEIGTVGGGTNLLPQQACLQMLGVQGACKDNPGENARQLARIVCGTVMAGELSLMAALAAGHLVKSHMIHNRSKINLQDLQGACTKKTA
Method in brief: (§2)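 HMG-CoA reductase kit assay using supplied HMGR enzyme, HMG-CoA substrate, NADPH and assay buffer. Test concentrations were 5, 10, 25, 50 and 100 µM, with % inhibition recorded at each.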

[13] = biological target: T1, 3-hydroxy-3-methylglutaryl-coenzyme A reductase (Homo sapiens); assay: Inhibition of HMG-CoA reductase using HMG-CoA as substrate at 25 uM; method in brief: as §2
[14] = biological target: T1, 3-hydroxy-3-methylglutaryl-coenzyme A reductase (Homo sapiens); assay: Inhibition of HMG-CoA reductase using HMG-CoA as substrate at 10 uM; method in brief: as §2
Syrian golden hamster [15] = assay: Antidyslipidemic activity in high fat diet-fed dyslipidemic syrian golden hamster model assessed as decrease in serum LDL level at 25 mg/kg, po administered once daily for 7 days relative to vehicle treated control; type: functional, Mesocricetus auratus; design: scale not given: the % may be the effect or the level left; method in brief: as §1
Syrian golden hamster [16] = assay: Antidyslipidemic activity in high fat diet-fed dyslipidemic syrian golden hamster model assessed as increase in serum HDL level at 25 mg/kg, po administered once daily for 7 days relative to vehicle treated control; type: functional, Mesocricetus auratus; method in brief: as §1
[17] = biological target: T1, 3-hydroxy-3-methylglutaryl-coenzyme A reductase (Homo sapiens); assay: Inhibition of HMG-CoA reductase using HMG-CoA as substrate at 50 uM; method in brief: as §2
[18] = biological target: T1, 3-hydroxy-3-methylglutaryl-coenzyme A reductase (Homo sapiens); assay: Inhibition of HMG-CoA reductase using HMG-CoA as substrate at 5 uM; method in brief: as §2

In the case of Cc1cc(=O)oc2c3c(ccc12)C(=O)/C(=C/NC1CCCCC1)C=C3C=O, the Activity (Syrian golden hamster [1]) is reported as 10%, the Activity (Syrian golden hamster [2]) is reported as 14% and the Activity (Syrian golden hamster [3]) is reported as 17%. It also gave an Activity (Syrian golden hamster [4]) of 1%, an Activity (Syrian golden hamster [5]) of 62% and an Activity [6] of 0.3 mM. The Activity (Syrian golden hamster [7]) was “Non-toxic”.
Cc1cc(=O)oc2c3c(ccc12)C(=O)/C(=C/NC12CC4CC(CC(C4)C1)C2)C=C3C=O gave an Activity (Syrian golden hamster [1]) of 59%, an Activity (Syrian golden hamster [2]) of 48% and an Activity (Syrian golden hamster [3]) of 93%. For the same compound, the Activity (Syrian golden hamster [4]) was 1%, the Activity (Syrian golden hamster [5]) was 48% and the Activity [6] was 0.99 mM. The Activity (Syrian golden hamster [7]) was “Non-toxic”.
Cc1cc(=O)oc2c3c(ccc12)C(=O)/C(=C/Nc1ccccc1O)C=C3C=O gave an Activity (Syrian golden hamster [8]) of 12%, an Activity (Syrian golden hamster [2]) of 3% and an Activity (Syrian golden hamster [3]) of 19%. The Activity (Syrian golden hamster [4]) was 15%, the Activity (Syrian golden hamster [5]) was 42% and the Activity [6] was 0.36 mM. For the same compound, the Activity (Syrian golden hamster [7]) was “Non-toxic”.
Work on Cc1cc(=O)oc2c3c(ccc12)C(=O)/C(=C/NCC(C)(C)CO)C=C3C=O yielded an Activity (Syrian golden hamster [1]) of 36%, an Activity (Syrian golden hamster [2]) of 36% and an Activity (Syrian golden hamster [3]) of 61%. For the same compound, the Activity (Syrian golden hamster [4]) was 1%, the Activity (Syrian golden hamster [5]) was 49% and the Activity [6] was 1.9 mM. The Activity (Syrian golden hamster [7]) was “Non-toxic”.
In the case of CC(C)c1c(C(=O)Nc2ccccc2)c(-c2ccccc2)c(-c2ccc(F)cc2)n1CC[C@@H](O)C[C@@H](O)CC(=O)O [ATORVASTATIN], the Activity (Syrian golden hamster [1]) is reported as 23%, the Activity (Syrian golden hamster [2]) is reported as 25% and the Activity (Syrian golden hamster [3]) is reported as 83%. For the same compound, the Activity (Syrian golden hamster [4]) was 2% and the Activity (Syrian golden hamster [5]) was 67%.
In the case of Cc1cccc(C)c1N/C=C1\C=C(C=O)c2c(ccc3c(C)cc(=O)oc23)C1=O, the Activity (Syrian golden hamster [1]) is reported as 40%, the Activity (Syrian golden hamster [2]) is reported as 30% and the Activity (Syrian golden hamster [3]) is reported as 43%. It also gave an Activity (Syrian golden hamster [4]) of 1%, an Activity (Syrian golden hamster [5]) of 16% and an Activity [6] of 0.99 mM. For the same compound, the Activity (Syrian golden hamster [7]) was “Non-toxic”.
With CC[C@H](C)C(=O)O[C@H]1C[C@@H](C)C=C2C=C[C@H](C)[C@H](CC[C@@H]3C[C@@H](O)CC(=O)O3)[C@H]21 [LOVASTATIN] the Activity (Syrian golden hamster [9]) was 12%, the Activity (Syrian golden hamster [10]) was 9% and the Activity (Syrian golden hamster [11]) was 29%. It also gave an inhibition [12] of 84.4%, an inhibition [13] of 69.1% and an inhibition [14] of 46.7%. The Activity (Syrian golden hamster [15]) was 11%, the Activity (Syrian golden hamster [16]) was 3% and the inhibition [17] was 77.3%. It also gave an inhibition [18] of 27.5%.
